Data taken from ChEMBL document CHEMBL3227987, “A new nonsteroidal analgesic-antiinflammatory agent. Synthesis and activity of 4-ethoxy-2-methyl-5-morpholino-3(2H)-pyridazinone and related compounds” (J Med Chem, 1979).

Tests used:
[1] = test system: Rattus norvegicus; assay: Antiinflammatory activity in Wistar rat assessed as inhibition of carrageenan-induced paw edema at 50 mg/kg, po pretreated for 30 mins followed by carrageenan challenge measured after 3 hrs relative to control; type: functional
Procedure, shortened: (§1)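 Male Wistar rats (120-150 g), six per group, dosed orally with compound suspended in 1% gum arabic; 30 min later 0.1 mL 1% carrageenan injected sc into hind paw plantar surface. Edema measured at 3 h; percent inhibition calculated against carrageenan-only animals.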

[2] = test system: Rattus norvegicus; assay: Antiinflammatory activity in Wistar rat assessed as inhibition of carrageenan-induced paw edema at 100 mg/kg, po pretreated for 30 mins followed by carrageenan challenge measured after 3 hrs relative to control; type: functional; procedure, shortened: as §1
[3] = test system: Mus musculus; assay: Analgesic activity in sc dosed ddY mouse assessed as inhibition of acetic acid-induced abdominal stretching pretreated for 30 mins followed by acetic acid challenge measured for 5 to 20 mins; type: functional; conditions: Abdomen
Procedure, shortened: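 Compound suspended in 1% gum arabic, given sc to mice; 30 min later 0.6% acetic acid ip at 0.1 mL/10 g body weight. Mouse counted protected if no stretching from 5 to 20 min after acid; ED50 by Litchfield–Wilcoxon method.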

[4] = Acute toxicity in ip dosed ddY mouse measured after 72 hrs; type: organism-based; conditions: in vivo
[5] = test system: Rattus norvegicus; assay: Antiinflammatory activity in Wistar rat assessed as inhibition of carrageenan-induced paw edema at 25 mg/kg, po pretreated for 30 mins followed by carrageenan challenge measured after 3 hrs relative to control; type: functional; procedure, shortened: as §1

SMILES	inhibition in vivo at 50 mg/kg [1]	inhibition in vivo at 100 mg/kg [2]	ED50 [3]	LD50 at 72 h [4]	inhibition in vivo at 25 mg/kg [5]
C=CCOc1c(N2CCOCC2)cnn(C)c1=O	5.2%	17.4%	90 mg/kg	–	–
Cn1ncc(Cl)c(Cl)c1=O	-8.9%	23.2%	> 100 mg/kg	–	–
Cn1ncc(N2CCOCC2)c(Cl)c1=O	32.2%	38.9%	35 mg/kg	75 mg/kg	15.2%
Cn1ncc(N2CCOCC2)c(O)c1=O	8.2%	16.6%	> 100 mg/kg	–	–
Cn1ncc(O)c(Cl)c1=O	–	-5.8%	> 100 mg/kg	–	–
CCOc1c(NC)cnn(C)c1=O	4.5%	31.1%	55 mg/kg	400 mg/kg	-1.1%
CCCNc1cnn(C)c(=O)c1OCC	8%	38%	72 mg/kg	–	2%
CCOc1c(N(C)C)cnn(C)c1=O	30.7%	49.5%	86 mg/kg	305 mg/kg	27.5%
CCOc1c(N(CC)CC)cnn(C)c1=O	1.7%	32.5%	70 mg/kg	–	–
C=CCN(CC=C)c1cnn(C)c(=O)c1OCC	-5.2%	12.9%	82 mg/kg	–	–
CCOc1c(N2CCSCC2)cnn(C)c1=O	6.2%	11.8%	> 100 mg/kg	–	–
CCOc1c(N2CCCCC2)cnn(C)c1=O	-5.4%	14.1%	86 mg/kg	–	–
CCOc1c(N2CCCC2)cnn(C)c1=O	-2.3%	23%	> 100 mg/kg	–	–
CCOc1c(N2CCN(C)CC2)cnn(C)c1=O	10.2%	12.3%	82 mg/kg	–	–
CCOc1c(Nc2ccccc2)cnn(C)c1=O	–	4.9%	36 mg/kg	–	–
COc1c(N2CCOCC2)cnn(C)c1=O	23.2%	43.4%	72 mg/kg	600 mg/kg	11%
CCCOc1c(N2CCOCC2)cnn(C)c1=O	32.4%	34.9%	23 mg/kg	500 mg/kg	4.5%
CC(C)Oc1c(N2CCOCC2)cnn(C)c1=O	–	7.2%	86 mg/kg	–	–

SMILES	inhibition in vivo at 50 mg/kg [1]	inhibition in vivo at 100 mg/kg [2]	ED50 [3]	LD50 at 72 h [4]	inhibition in vivo at 25 mg/kg [5]
CCCCOc1c(N2CCOCC2)cnn(C)c1=O	-2.8%	28.8%	41 mg/kg	440 mg/kg	–
CCCCCOc1c(N2CCOCC2)cnn(C)c1=O	2.4%	20.7%	29 mg/kg	420 mg/kg	–
CCOc1c(N2CCOCC2)cnn(CC)c1=O	25.4%	58.4%	95 mg/kg	380 mg/kg	8.3%
CCCn1ncc(N2CCOCC2)c(OCC)c1=O	3.5%	32.4%	> 100 mg/kg	–	–
CCOc1c(N2CCOCC2)cnn(C(C)C)c1=O	2.1%	22.2%	> 100 mg/kg	–	–
CCCCn1ncc(N2CCOCC2)c(OCC)c1=O	–	18.3%	> 100 mg/kg	–	–
C/C=C/n1ncc(N2CCOCC2)c(OCC)c1=O	–	3.1%	> 100 mg/kg	–	–
C=CCn1ncc(N2CCOCC2)c(OCC)c1=O	1.2%	23.5%	18 mg/kg	550 mg/kg	–
CCOc1c(N2CCOCC2)cn[nH]c1=O	–	9.2%	> 100 mg/kg	–	–
CCOc1ccnn(C)c1=O	–	-12.2%	> 100 mg/kg	–	–
Cn1ncccc1=O	–	4.5%	65 mg/kg	–	–
O=c1cccn[nH]1	–	6.3%	> 100 mg/kg	–	–
Cn1ncc(N2CCOCC2)cc1=O	–	-5.6%	> 100 mg/kg	–	–
Cc1c(N(C)C)c(=O)n(-c2ccccc2)n1C [AMINOPYRINE]	25%	48.2%	46 mg/kg	420 mg/kg	11%
CCOc1c(N2CCOCC2)cnn(C)c1=O [EMORFAZONE]	38.8%	55%	41 mg/kg	700 mg/kg	20.2%
CCCCC1C(=O)N(c2ccccc2)N(c2ccccc2)C1=O [PHENYLBUTAZONE]	35%	40.6%	> 100 mg/kg	420 mg/kg	18%
c1ccnnc1 [PYRIDAZINE]	–	-2.4%	> 100 mg/kg	–	–
